The source of these data is ChEMBL document CHEMBL3352597, “Heck products of parthenolide and melampomagnolide-B as anticancer modulators that modify cell cycle progression” (Eur J Med Chem, 2014).

Assay [1] deals with Oocyte. Description: Induction of immature stage VI Xenopus oocyte maturation assessed as stimulation of progesterone-mediated maturation measured as germinal vesicle (nuclear) breakdown at 100 uM after overnight incubation. Type of assay: functional, cell-based. In a few lines: (§1)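 Oocytes (20 per well) pre-treated overnight with compound (100 μM final, DMSO) or DMSO vehicle, then stimulated with 2 μg/ml progesterone. GVBD (animal-pole white spot) scored at the time 50% of DMSO controls reach GVBD. Rate relative to control: 1.0 means no difference, above 1.0 acceleration, below 1.0 delay, 0.0 no maturation. Differences over 20% followed up.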

Assay [2] can be described thus: Anticancer activity against human PC3 cells assessed as growth inhibition at 10^-5 M. Type of assay: functional. Conditions: PC-3, read-out: GI. In a few lines: (§2)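 NCI-60 human tumour cell line panel screened at a single concentration of 10^-5 M; value is percent growth inhibition relative to untreated growth.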
Assay [3] relates to Oocyte. Description: Inhibition of immature stage VI Xenopus oocyte maturation assessed as inhibition of progesterone-mediated maturation measured as germinal vesicle (nuclear) breakdown at 100 uM after overnight incubation. The class given is functional, cell-based. In a few lines: as §1
Assay [4] can be described thus: Anticancer activity against human MOLT4 cells assessed as growth inhibition at 10^-5 M. The class given is functional. Conditions: MOLT-4, read-out: GI. In short, it runs like this:
as §2

The subject of assay [5] is Xenopus. Put plainly: Inhibition of MPF in immature stage VI Xenopus oocyte by Western blot analysis. In a few lines:
(§3)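 Oocytes pre-treated with DMSO or compound, stimulated with progesterone, and lysed at the time 50% of DMSO oocytes reached GVBD. Lysates analysed by 10% gel western blot with phospho-Cdc2 Tyr15 (inhibitory site) and phospho-MAPK antibodies (1:1000), tubulin 1:20,000. Membrane blocked in 1% BSA, 60 min, room temperature.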

For assay [6], the system named is Xenopus. Put plainly: Inhibition of Cyclin B/CDK in immature stage VI Xenopus oocyte by Western blot analysis. In short, it runs like this:
as §3
For orientation: In western blotting, separated proteins are transferred to a membrane and probed.

Assay [7] relates to Oocyte. Description: Inhibition of immature stage VI Xenopus oocyte maturation assessed as inhibition of progesterone-mediated maturation measured as germinal vesicle (nuclear) breakdown after overnight incubation. As to conditions: Xenopus laevis. The class given is functional, cell-based.
Assay [8] deals with Oocyte. Put plainly: Inhibition of immature stage VI Xenopus oocyte maturation assessed as inhibition of progesterone-mediated maturation measured as germinal vesicle (nuclear) breakdown at 1 to 100 uM after overnight incubation. The class given is functional, cell-based.

Active and inactive are the calls of the source. No cut-off for these calls is given here.

With `C[C@@]12CC/C=C(/CO)CC[C@@H]3/C(=C\c4cccs4)C(=O)O[C@@H]3[C@@H]1O2`, the result in assay [1] was Active.
The term EC50 denotes the midpoint of the concentration-response curve. Consider `C/C1=C\CC[C@@]2(C)O[C@@H]2[C@H]2OC(=O)/C(=C/c3ccc(N)cc3)[C@@H]2CC1`, for which the inhibition of growth at 10 µM came to 20.5% in assay [2] and 24.2% in assay [4]. Moreover, the inhibition result in assay [3] and in assay [8] was “Active” each time. For the same molecule, the inhibition result in assay [5] and in assay [6] was “inactive” throughout. In addition, the concentration giving a half-maximal response (EC50) in assay [7] is 5 µM.
Consider `C[C@@]12CC/C=C(/CO)CC[C@@H]3/C(=C\c4cccc(C(F)(F)F)c4)C(=O)O[C@@H]3[C@@H]1O2`, for which the result in assay [1] was Active.
For `C[C@@]12CC/C=C(/CO)CC[C@@H]3/C(=C\c4ccsc4)C(=O)O[C@@H]3[C@@H]1O2`, the inhibition entry in assay [3] was “Active”.
